Experimental data collected from several papers.
Compare with care: the assays were run in different laboratories.
Cell line: NCI-H460
Read-out: cell growth or viability

For `O=C1NC(=NCc2cccs2)S/C1=C\c1ccc2ncccc2c1`, the IC50 was greater than 10 µM.
For `CC(=O)O[C@H]1CC[C@]2(C)[C@H]3CC=C4[C@@H]5CC(C)(C)CC[C@]5(C)CC[C@@]4(C)[C@]3(C)CC[C@H]2C1(C)C`, the IC50 was 10.6 µM (48 h).
With `COC/C(=C/Cc1ccc(OC)cc1)c1ccc(OC)cc1` the IC50 was 75.4 µg/mL (MTT; 24 h).
The IC50 of `COc1cc(N(C)CCN(C)C)c(NC(=O)C=C(C)C)cc1Nc1nc(N2CCc3sccc3C2)c2sccc2n1` is reported as 0.533 µM (MTT).
`COc1cc(Nc2nccc(-c3cnn4nc(OC)ccc34)n2)cc(C(F)(F)F)c1` gave an IC50 of 0.33 µM (ATP luminescence).
`COc1cc(CNC(=O)CCCC/C=C/C(C)C)ccc1OCc1cn(-c2ccc(C(F)(F)F)cc2)nn1` has an IC50 of 6.65 µM (SRB).
`COc1ccc(C/C=C/c2ccc(O)c(OC)c2)cc1` has an IC50 of 12.3 µg/mL (MTT; 24 h).
With `Cc1cccc(-n2ncc(Br)c(Br)c2=O)c1` the IC50 was 1.43 µM (resazurin; 96 h).
`CCC(=O)Nc1cc(Nc2nc(N3CCc4sccc4C3)c3cccnc3n2)c(OC)cc1N1CCN(C(C)=O)CC1` has an IC50 of greater than 50 µM (MTT).
With `CC(=O)c1cccc(/N=N/c2cc(/C=C/C(=O)O)ccc2O)c1` the IC50 was greater than 50 µM (MTT).
The IC50 of `OCc1ccc2c(c1C#Cc1ccc(O)cc1)C(c1ccc(O)cc1)(c1ccc(O)cc1)c1cc(O)ccc1-2` is reported as greater than 50 µM (MTT; 48 h).
`COc1cc(/C=C/Cc2ccc(O)c(OC)c2)ccc1O` has an IC50 of 17.5 µg/mL (MTT; 24 h).
`COc1cccc2c1C(=O)c1c(O)c3c(c(O)c1C2=O)C[C@@](O)(C(=O)CO)C[C@@H]3O[C@H]1C[C@H](N)[C@H](O)[C@H](C)O1` gave an IC50 of 4.29 µM (SRB).
`Cc1ccc(-c2ccc(CCCN(O)C(=O)CP(=O)(O)O)cc2)cc1` gave an IC50 of 229 µM (MTT; 96 h).
`O=C(O)/C=C/c1ccc(O)c(O)c1` has an IC50 of 3.9 µM (MTT).
The IC50 of `COc1ccc(C/C=C(/CO)c2ccc(OC)cc2)cc1` is reported as 30.9 µg/mL (MTT; 24 h).
With `Cc1ccc(-c2ccc(O)cc2)c(C(=C2C=CC(=O)C=C2)c2ccc(O)cc2)c1C#Cc1ccc(O)cc1` the IC50 was 15.5 µM (MTT; 48 h).
For `C=C(Cl)C(=O)Nc1cc(Nc2nc(Nc3cnn(C)c3)c3sccc3n2)c(OC)cc1N(C)CCN(C)C`, the IC50 was 3.22 µM (MTT).
The IC50 of `OC/C(=C/Cc1ccc(O)cc1)c1ccc(O)cc1` is reported as 44.9 µg/mL (MTT; 24 h).
The IC50 of `CCC(=O)Nc1cc(Nc2nc(N3CCOCC3)c3sccc3n2)c(OC)cc1N(C)CCN(C)C` is reported as greater than 50 µM (MTT).
The IC50 of `C(/Cc1ccc(OCc2ccccc2)cc1)=C(\COCc1ccccc1)c1ccc(OCc2ccccc2)cc1` is reported as 48.3 µg/mL (MTT; 24 h).
With `C=C(Cl)C(=O)Nc1cc(Nc2nc(N3CCc4sccc4C3)c3sccc3n2)c(OC)cc1N(C)CCN(C)C` the IC50 was 2.33 µM (MTT).
`CC(=O)c1ccc(/N=N/c2cc(/C=C/C(=O)O)ccc2O)cc1` gave an IC50 of greater than 50 µM (MTT).
`C=CC(=O)Nc1cc(Nc2nc(Nc3cnn(C)c3)c3sccc3n2)c(OC)cc1N(C)CCN(C)C` gave an IC50 of greater than 50 µM (MTT).
The IC50 of `CC(=O)c1ccc(N=Nc2c(C(=O)O)cc(O)c(O)c2O)cc1` is reported as 13.6 µM (MTT).
The IC50 of `C=CC(=O)Nc1cc(Nc2nc(N3CCc4sccc4C3)c3cccnc3n2)c(OC)cc1N1CCN(CC)CC1` is reported as 0.652 µM (MTT).
For `CCN1CCN(Cc2ccc(Nc3ncc(F)c(-c4cc(F)c5nc(C)n(C(C)C)c5c4)n3)nc2)CC1`, the IC50 was 0.962 µM (CCK-8).
The IC50 of `CCC(=O)Nc1cc(Nc2nc(N3CCc4sccc4C3)c3cccnc3n2)c(OC)cc1N1CCN(CC)CC1` is reported as 1.16 µM (MTT).
With `CC[C@@]1(O)C(=O)OCc2c1cc1n(c2=O)Cc2cc3ccccc3nc2-1` the IC50 was less than 0.01 µM (72 h).
